In ChEMBL document CHEMBL4052722, “Virtual screening, synthesis and biological evaluation of DNA intercalating antiviral agents” (Bioorg Med Chem Lett, 2017):

species on record: Bos taurus; experiment: Displacement of ethidium bromide from calf thymus DNA by fluorescence binding assay; settings: not given

Compound | log Ka
CN1CCN(CCn2c3ccccc3c3nc4ccccc4nc32)CC1 | 5.87
O=C(CN1CCCC1)NN1C(=O)c2cccc3cccc(c23)C1=O | 5.41
CCN(CC)CCNC(=O)CCCN1C(=O)c2cccc3cccc(c23)C1=O | 6.13
CC1CCN(CCCCn2c3ccccc3c3nc4ccccc4nc32)CC1 | 5.8
O=C(Cn1c2ccccc2c2nc3ccccc3nc21)OCCCN1CCOCC1 | 5.14
O=C(CCN1C(=O)c2cccc3cccc(c23)C1=O)NCCCN1CCOCC1 | 5.72
O=C(Cn1c2ccccc2c2nc3ccccc3nc21)NCCN1CCCCC1 | 5.15
O=C(Cn1c2ccccc2c2nc3ccccc3nc21)NCCNCCO | 5.37
O=C(CCCN1C(=O)c2cccc3cccc(c23)C1=O)NCCCN1CCOCC1 | 5.07
CCCCN(CC)CCn1c2ccccc2c2nc3ccccc3nc21 | 6.01
CC1CCN(CCC(=O)N/N=C2\C(=O)Nc3ccccc32)CC1 | 5.91
O=C(CCCn1c2ccccc2c2nc3ccccc3nc21)OCCCN1CCOCC1 | 5.35
c1ccc2nc3c(nc2c1)c1ccccc1n3CCNCCN1CCOCC1 | 6.17
CN(C)CCn1c2ccccc2c2nc3ccccc3nc21 | 5.93
CN1CCN(CC(=O)N/N=C2\C(=O)Nc3ccc4ccccc4c32)CC1 | 5.99
CCN(CC)CCNC(=O)Cn1c2ccccc2c2nc3ccccc3nc21 | 5.03
CN(C)CCNC(=O)CCCn1c2ccccc2c2nc3ccccc3nc21 | 5.01
c1ccc2nc3c(nc2c1)c1ccccc1n3CCN1CCCCC1 | 6.01
CCN(CC)CCCNC(=O)CCN1C(=O)c2cccc3cccc(c23)C1=O | 5.79
CCN(CC)CCNCCn1c2ccccc2c2nc3ccccc3nc21 | 6.82
CCCN(CCC)CCn1c2ccc3ccccc3c2c2nc3ccccc3nc21 | 6.91
O=C(CN1CCCCCC1)NN1C(=O)c2cccc3cccc(c23)C1=O | 5.53
c1ccc2nc3c(nc2c1)c1ccccc1n3CCN1CCOCC1 | 5.89
CN(C)CCCCn1c2ccccc2c2nc3ccccc3nc21 | 5.61
CN(C)CCOC(=O)CCCn1c2ccccc2c2nc3ccccc3nc21 | 5.56
CN(C)CCCOC(=O)CCCn1c2ccccc2c2nc3ccccc3nc21 | 5.32
CCN(CC)CCCNC(=O)CCCN1C(=O)c2cccc3cccc(c23)C1=O | 6.21

tested on: not listed separately; experiment: Cytotoxicity against African green monkey CV1 cells assessed as cell viability at 0.1 to 100 uM preincubated for 4 hrs measured after 24 hrs by MTT assay relative to control; format: cell-based, CV-1; settings: chlorocebus aethiops, read-out: Activity
Method in brief: (§1)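 CV-1 cells were exposed to test samples at 0.1, 10 and 100 μM. Viability was read by MTT assay.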

Compound | viability at 24 h, up to 100 µM [%]
Cc1ccc2c(c1)c1nc3ccccc3nc1n2CCN1CCN(C)CC1 | 87
COC(=O)CN1CCN(CCN2C(=O)c3cccc4cccc(c34)C2=O)CC1 | 78
CC(O)N(C)CCn1c2ccccc2c2nc3ccccc3nc21 (stereo not given) | 78
CCCCN(CCO)CCN1C(=O)c2cccc3cccc(c23)C1=O | 70
CCN(CCO)CCN1C(=O)c2cccc3cccc(c23)C1=O | 79
CN1CCN(CCN2C(=O)c3cccc4cccc(c34)C2=O)CC1 | 65
COC(=O)CN(C)CCCN1C(=O)c2cccc3cccc(c23)C1=O | 90
CN1CCN(CCn2c3ccccc3c3nc4ccccc4nc32)CC1 | 82
O=C(CN1CCCC1)NN1C(=O)c2cccc3cccc(c23)C1=O | 99
CN(CCO)CCN1C(=O)c2cccc3cccc(c23)C1=O | 88
CN(C)CCn1c2ccccc2c2nc3ccccc3nc21 | 62
CCN(CC)CCNC(=O)Cn1c2ccccc2c2nc3ccccc3nc21 | 100
CCN(CC)CCn1c2ccc(OC)cc2c2nc3ccccc3nc21 | 60
CN(C)CCNC(=O)CCCn1c2ccccc2c2nc3ccccc3nc21 | 93
CCN(CC)CCNCCn1c2ccccc2c2nc3ccccc3nc21 | 99
O=C(CN1CCCCCC1)NN1C(=O)c2cccc3cccc(c23)C1=O | 97
CN(C)CCOC(=O)CCCn1c2ccccc2c2nc3ccccc3nc21 | 94

tested on: not listed separately; experiment: Cytotoxicity against African green monkey CV1 cells assessed as reduction in cell viability preincubated for 4 hrs measured after 24 hrs by MTT assay relative to control; format: cell-based, CV-1; settings: chlorocebus aethiops; method in brief: as §1

Compound | CC50 at 24 h [µM]
Cc1ccc2c(c1)c1nc3ccccc3nc1n2CCN1CCN(C)CC1 | 100
COC(=O)CN1CCN(CCN2C(=O)c3cccc4cccc(c34)C2=O)CC1 | > 100
CC(O)N(C)CCn1c2ccccc2c2nc3ccccc3nc21 (stereo not given) | 100
CCCCN(CCO)CCN1C(=O)c2cccc3cccc(c23)C1=O | > 100
CCN(CCO)CCN1C(=O)c2cccc3cccc(c23)C1=O | 100
CN1CCN(CCN2C(=O)c3cccc4cccc(c34)C2=O)CC1 | 100
COC(=O)CN(C)CCCN1C(=O)c2cccc3cccc(c23)C1=O | > 100
CN1CCN(CCn2c3ccccc3c3nc4ccccc4nc32)CC1 | 50
O=C(CN1CCCC1)NN1C(=O)c2cccc3cccc(c23)C1=O | > 100
CN(CCO)CCN1C(=O)c2cccc3cccc(c23)C1=O | > 100
CN(C)CCn1c2ccccc2c2nc3ccccc3nc21 | 10
CCN(CC)CCNC(=O)Cn1c2ccccc2c2nc3ccccc3nc21 | > 100
CCN(CC)CCn1c2ccc(OC)cc2c2nc3ccccc3nc21 | 100
CN(C)CCNC(=O)CCCn1c2ccccc2c2nc3ccccc3nc21 | 100
CCN(CC)CCNCCn1c2ccccc2c2nc3ccccc3nc21 | > 100
O=C(CN1CCCCCC1)NN1C(=O)c2cccc3cccc(c23)C1=O | > 100
CN(C)CCOC(=O)CCCn1c2ccccc2c2nc3ccccc3nc21 | 100

tested on: Vesicular stomatitis virus; experiment: Antiviral activity against Vesicular stomatitis virus at 0.2 to 620 uM after 24 hrs post infection relative to control; format: functional; settings: not given

Compound | Activity [%]
CN1CCN(CCn2c3ccccc3c3nc4ccccc4nc32)CC1 | 85
CCN(CC)CCNC(=O)CCCN1C(=O)c2cccc3cccc(c23)C1=O | 20
CC1CCN(CCCCn2c3ccccc3c3nc4ccccc4nc32)CC1 | 20
O=C(Cn1c2ccccc2c2nc3ccccc3nc21)OCCCN1CCOCC1 | 15
O=C(CCN1C(=O)c2cccc3cccc(c23)C1=O)NCCCN1CCOCC1 | 30
O=C(Cn1c2ccccc2c2nc3ccccc3nc21)NCCN1CCCCC1 | 80
O=C(Cn1c2ccccc2c2nc3ccccc3nc21)NCCNCCO | 70
O=C(CCCN1C(=O)c2cccc3cccc(c23)C1=O)NCCCN1CCOCC1 | 30
CCCCN(CC)CCn1c2ccccc2c2nc3ccccc3nc21 | 50
CC1CCN(CCC(=O)N/N=C2\C(=O)Nc3ccccc32)CC1 | 80
O=C(CCCn1c2ccccc2c2nc3ccccc3nc21)OCCCN1CCOCC1 | 100
c1ccc2nc3c(nc2c1)c1ccccc1n3CCNCCN1CCOCC1 | 40
CN(C)CCn1c2ccccc2c2nc3ccccc3nc21 | 75
CN1CCN(CC(=O)N/N=C2\C(=O)Nc3ccc4ccccc4c32)CC1 | 70
CCN(CC)CCNC(=O)Cn1c2ccccc2c2nc3ccccc3nc21 | 75
c1ccc2nc3c(nc2c1)c1ccccc1n3CCN1CCCCC1 | 90
CCN(CC)CCCNC(=O)CCN1C(=O)c2cccc3cccc(c23)C1=O | 10
CCN(CC)CCNCCn1c2ccccc2c2nc3ccccc3nc21 | 73
CCCN(CCC)CCn1c2ccc3ccccc3c2c2nc3ccccc3nc21 | 16
c1ccc2nc3c(nc2c1)c1ccccc1n3CCN1CCOCC1 | 85
CN(C)CCCCn1c2ccccc2c2nc3ccccc3nc21 | 30
CN(C)CCOC(=O)CCCn1c2ccccc2c2nc3ccccc3nc21 | 75
CN(C)CCCOC(=O)CCCn1c2ccccc2c2nc3ccccc3nc21 | 100
CCN(CC)CCCNC(=O)CCCN1C(=O)c2cccc3cccc(c23)C1=O | 15
